Screening data deposited in PubChem BioAssay by several laboratories.
Shown is part of a subset that was picked to be rich in hits.
Diaph inh CS: counter-screen for diaphorase-based assays: diaphorase inhibitors and chemical oxidizers. diaphorase resazurin-to-resorufin fluorescence, NADH, 16 min; bacterial (C. kluyveri) enzyme, not human. inhibition, % at 20 µM. 190,000 tested, 0.69% active. AID 1217;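 active = primary screen inhibition at 20 µM above a set limit, cut at about 50% in these data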;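 note: plate controls were DMSO with full reaction for no effect and wells lacking NADH for full effect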
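System: Diaphorase enzyme from Clostridium kluyveri | Amount: Enzyme working solution with 0.14 U/mL diaphorase | Benchmarks: No-NADH positive control and DMSO neutral control | Signal: Fluorescence of resorufin formed from resazurin, Ex 544/Em 590 nm | Schedule: 16-min room-temperature incubation before reading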
Lmaj promast: Leishmania major promastigote growth inhibition; Leishmania major promastigotes, resazurin fluorescence viability; inhibition, % at 10 µM; 200,000 tested, 9% active; AID 1063;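 note: promastigotes grown with compound for 44 hours at 28 °C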
PfGluPho inh: PfG6PD (Plasmodium falciparum) enzyme inhibition | 350,000 tested, 0.78% active | PfGluPho enzyme, NADPH resazurin-diaphorase fluorescence | inhibition, % at 20 µM | AID 504690;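 active = inhibition reaching at least a set limit at 20 µM in the primary screen, cut at about 59% in these data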;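 note: 0% = DMSO wells with substrate and 100% = DMSO wells lacking glucose-6-phosphate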
Redox H2O2 prof: compounds producing H2O2 with reducing agent – biochemical, NIH compound library profiling, artefact control for MLSCN library redox annotation, primary screen. activation, % at 10 µM. AID 878. 200,000 tested, 0.03% active. DTT-dependent redox cycling H2O2, phenol red/HRP absorbance; 100% = 100 µM peroxide control, 0% = buffer;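 active = activation of at least 50% relative to the plate's high and low controls in the primary single-dose screen; inactive = activation below 50%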;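 note: compound incubated with DTT at 0.8 mM final as the reducing agent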
Diaph act CS: counter-screen for diaphorase-based assays: diaphorase activators and chemical reducers; 190,000 tested, 0.005% active; activation factor at 20 µM; Diaphorase/resazurin coupled assay, resorufin fluorescence, 16 min; hits give high values; 1 = vehicle wells, 0 = NADH-free wells;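 active = diaphorase activity raised at least twofold by the compound at 20 µM; inactive = activation factor below 2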
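Material: Purified diaphorase enzyme from Clostridium kluyveri | Buffer or medium: 50 mM HEPES pH 7.4 with 4.542 mM MgCl2, 0.005% Tween 20 | Times: 16 min enzyme reaction, ambient temperature | Signal: Red resorufin fluorescence at 544/590 nm excitation/emission | Measure: Increased resorufin signal from activators or reducing compounds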
G6PDH counter: inhibits Leuconostoc G6PDH, flagging false hits in G6PDH-based assays; inhibition, % at 5 µM; AID 1020; 200,000 tested, 0.12% active; Purified L. mesenteroides G6PDH, diaphorase/resazurin coupled fluorescence, 45 min
* hit, by the source's call; . = no result given. Cut-off read from the data, not from the text of the source, unless noted: active = inhibition above about 50%; inactive = the rest.

SMILES	Diaph inh CS	Lmaj promast	PfGluPho inh	Redox H2O2 prof	Diaph act CS	G6PDH counter
CCCCCCn1c(=O)n2n(c1=O)[C@@H]1CN(S(=O)(=O)c3ccc(C)cc3)C[C@]1(O)[C@@H](OC(=O)NCc1ccc(OC)c(OC)c1)C2	.	.	58	.	.	.
O=C(c1ccccc1)c1ccccc1C(=O)N1CCOCC1	6	-4	2	3	0.9	4
CCCN(CCC)c1nc2ccccc2nc1C(C#N)C(=O)OC(C)COC (stereo not given)	.	66*	22	0	.	.
COc1cc(N/N=C/c2ccc(N(C)C)cc2)ncn1	0	-1	11	0	1	13
CC1CCN(CCOCCSc2ccc(Cl)cc2)CC1	35	93*	-7	0	0.7	11
CCc1c(C)c(C#N)c2nc3ccccc3n2c1N(C)C	5	16	-1	1	0.9	9
COc1ccccc1NC(=O)c1ccc2snnc2c1	16	99*	0	-2	0.8	14
Cc1ccnc(NC(=O)c2ccc(COc3ccc(Cl)cc3)o2)c1	18	-2	5	1	0.8	2
Oc1ccccc1N=Cc1ccc[nH]1	12	100*	4	0	0.9	22
Cc1ccc(NC2CCCN(C(=O)c3cccc(-c4ncc[nH]4)c3)C2)cc1C (stereo not given)	.	.	-8	.	.	.
CN1CCN(c2ccc(C(F)(F)F)cc2NC(=O)c2ccco2)CC1	.	.	11	.	.	.
COc1ccc(NC(=S)N(C)CC2COc3ccccc3O2)cc1 (stereo not given)	3	5	-2	-2	1	5
O=C(NNc1cccc(Cl)c1)c1cccnc1Oc1ccccc1	.	.	-4	.	.	.
CCOC(=O)C1CCN(CC(O)COc2ccc(C(C)(C)C)cc2)CC1 (stereo not given)	20	92*	2	0	0.8	17
CCOC(=O)C1(CCCc2ccccc2)CCN(C(=O)CCOC)CC1	5	5	-2	11	0.9	7
CC(SCc1ccccc1)C(=O)N/N=C/c1cc2c(cc1Br)OCO2 (stereo not given)	51*	0	10	-9	0.5	14
Cc1[nH]nc2c1C(C1CC=CCC1)C(C#N)=C(N)O2 (stereo not given)	6	100*	-1	0	0.9	-4
CCN(Cc1ccccc1)C(=O)CN1C(=O)NC2(CC(C)CC(C)(C)C2)C1=O (stereo not given)	.	.	10	.	.	.
Cc1cc(C)c2c(N)c(C(=O)c3ccc(Cl)cc3Cl)sc2n1	7	100*	2	1	0.9	-14
CC1(C)Cc2c(c(N3CCOCC3)nc3sc4c(NCCN5CCOCC5)nnnc4c23)CS1	.	.	23	.	.	.
c1ccc(NC2=NCCCCS2)cc1	1	-3	-1	1	1	-1
CCOc1ccc(C(=O)N2CCN(c3cnn(-c4ccccc4)c(=O)c3Cl)CC2)cc1	21	4	1	-2	0.8	6
CCN1CCN(c2cc(C)c3cc(NC(=O)c4ccc(Br)o4)ccc3n2)CC1	-36	100*	8	0	1.4	-5
Cc1ccc(C(=O)Nc2ccccc2SCC2CSc3nc4ccccc4c(=O)n32)cc1 (stereo not given)	5	50*	-7	-4	1	8
CCNC(=S)Nc1ccc(Cc2nc3ccccc3[nH]2)cc1	.	.	-16	.	.	.
SMILES	Diaph inh CS	Lmaj promast	PfGluPho inh	Redox H2O2 prof	Diaph act CS	G6PDH counter
CC(=O)Nc1cccc(NC(=O)CCN2C(=O)c3ccccc3S2(=O)=O)c1	.	.	0	.	.	.
Cc1cccc(N2C(=N)SCC2=O)c1C	4	54*	13	0	1	-9
COC(=O)c1ccc(-c2ccco2)n1Cc1nc(-c2ccc(OC)c(OC)c2)oc1C	25	66*	7	1	0.8	-2
Cc1ccc(NC(=S)N(CCN2CCCCC2)Cc2ccco2)cc1	8	10	1	0	0.9	17
CCOP(=O)(OCC)c1nc(-c2cccc3ccccc23)oc1NCc1ccc(OC)cc1	21	71*	22	0	0.8	3
COc1cccc(CC2(CO)CCCN(Cc3ccc(C)s3)C2)c1 (stereo not given)	24	67*	-8	-1	0.8	16
CC1CCN(CCCNC(=O)c2cc3c(=O)n(C)c4ccccc4c3n2C)CC1	21	63*	26	-3	0.8	-6
COC(=O)C(Cc1ccccc1)NC(=O)C(CC(C)C)NC(=O)OC(C)(C)C (stereo not given)	9	6	1	-1	0.9	14
C=CCNc1nc(C(=O)OCC(=O)c2ccc(Cl)cc2)cs1	.	.	18	.	.	.
Cc1cccnc1NC(=O)c1ccc([N+](=O)[O-])o1	6	77*	18	0	0.9	-8
O=C1C2=C(CCCC2)C(=O)N1c1cccc(OCCBr)c1	-1	-6	10	0	1	8
COc1ccc(OC)c(NC(=O)CSc2nnc(-c3cnccn3)n2C)c1	.	.	-6	.	.	.
CC1(c2ccc3c(c2)OCCCO3)NC(=O)N(CC(=O)NCCc2ccccc2)C1=O (stereo not given)	.	.	9	.	.	.
Cc1ccc(C(=O)NCCN2C3=NC[C@H](C)N3C[C@H]2Cc2ccc(O)cc2)cc1Br	21	3	3	-1	0.8	14
CC(SCc1ccccc1)C(=O)N/N=C/c1cccs1 (stereo not given)	10	22	39	-1	0.9	8
CSc1nn(-c2ccc(C(=O)OCC(=O)NC(=O)NC(C)C)cc2)c(=S)s1	17	-1	-2	0	0.8	14
CCOC(=O)c1ccc(NC(=O)NNC(=O)CCc2ccc(OC)cc2)cc1	.	.	2	.	.	.
Cc1cc(C(=O)COC(=O)CC2Sc3ccccc3NC2=O)c(C)n1-c1ccc(Br)cc1 (stereo not given)	14	42	41	0	0.9	6
COC1CCCN(Cc2cn(C)nc2-c2ccc(Oc3ccccc3)cc2)C1 (stereo not given)	16	73*	5	-2	0.8	10
CCOC(=O)c1ccc(Oc2c(C)oc3cc(OS(C)(=O)=O)ccc3c2=O)cc1	9	53*	-13	0	0.9	21
Cc1ccc(C(=O)NNc2cc(N3CCCC3)nc(N3CCCC3)n2)cc1	31	100*	-2	2	0.7	12
CCCCc1c(C)c(C#N)c2nc3ccccc3n2c1Cl	31	100*	.	1	0.7	-53
CCn1c(N2CCN(S(=O)(=O)c3ccc(OC)cc3)CC2)nc2ccccc21	.	.	-9	.	.	.
CCOC(=O)Cc1csc(NC(=O)CSc2nc(=O)[nH]c3c2CCC3)n1	.	.	-5	.	.	.
CC(=O)N1CCOc2ccc(S(=O)(=O)N3CCC(C(=O)NCc4ccccc4)CC3)cc21	.	.	-11	.	.	.
CCCC(=O)Nc1nc(C)c(-c2csc(Nc3ccccc3C)n2)s1	15	10	21	-4	0.8	9
NCCCCCc1nnc(SCC(N)=O)o1	8	-3	5	2	0.9	5
